# Results of several laboratories.
# Compare with care: the assays were run in different laboratories.
# BCHE: Cholinesterase (BCHE, Homo sapiens, UniProt P06276)
Structure (SMILES),target,test,conditions,endpoint,value
CCN(CC)CCCC[C@H](NC(=O)[C@H](CC(C)C)NC(=O)[C@H](C)NC(=O)[C@H](Cc1ccccc1)NC(=O)c1ccc(C(C)(C)C)cc1)C(=O)N[C@@H](CO)C(=O)OC,"Chromatin remodeling regulator CECR2 (CECR2, Homo sapiens, UniProt Q9BXF3)","thermal stability, DSF",25 µM,ΔTm,0.58 °C
NC(=O)c1cccc(-c2cccc(OC(=O)NC3CCCCC3)c2)c1,"Cocaine esterase (CES2, Homo sapiens, UniProt O00748)","enzyme activity, inhibitor",pH 7.4,kinact/KI,3900 M⁻¹ s⁻¹
C=CCn1c2cc(OC(=O)CCCCN3CCN(Cc4ccccc4)CC3)ccc2c2ccnc(C)c21,BCHE,"enzyme activity, inhibitor, Ellman",1 µM,inhibition,38.5%
Nc1ncc(-c2nc(N3CCOCC3)nc(N3CCOCC3)n2)c(C(F)F)n1,"Peripheral plasma membrane protein CASK (CASK, Homo sapiens, UniProt O14936)","binding, competition with immobilised ligand",10 µM,remaining binding,77%
C#Cc1n[nH]c2c(-c3cn(C(C)c4ccccn4)c(=O)[nH]c3=O)cc(F)cc12 (centres unmarked),"Fibroblast growth factor receptor 1 (FGFR1, Homo sapiens, UniProt P11362, V561M)","enzyme activity, inhibitor",1 µM,inhibition,11.4%
C=CCn1c2cc(OC(=O)CCN3CCN(Cc4ccccc4)CC3)ccc2c2ccnc(C)c21,BCHE,"enzyme activity, inhibitor, Ellman",1 µM,inhibition,29.9%
Cc1nn(C)cc1-c1nc2c(N3CCN(Cc4ccc(Cl)cc4)CC3)c(Cl)cnc2[nH]1,"Interferon-induced, double-stranded RNA-activated protein kinase (EIF2AK2, Homo sapiens, UniProt P19525)","binding, competition with immobilised ligand",1 µM,remaining binding,95%
COc1ncccc1-c1cnn2ccc(N3CCN(C(=O)OC(C)C)CC3)nc12,"Dual specificity mitogen-activated protein kinase kinase 5 (MAP2K5, Homo sapiens, UniProt Q13163)","binding, competition with immobilised ligand",1 µM,remaining binding,65%
